Results: ChEMBL document CHEMBL4017535 (J Med Chem, 2017)

Tests used:
[1] = molecular target: Protein polybromo-1 (Homo sapiens, UniProt Q86U86); assay: Binding affinity to human PBRM1 bromodamian-5 (S645 to D766 residues) expressed in bacterial expression system by BROMOscan assay
[2] = tested on: Rattus norvegicus; assay: Plasma unbound clearance in rat at 1 mg/kg, iv; assay type: ADME, organism-based; conditions: in vivo
Summary of the method: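 In rats, 1 mg/kg was given by both IV and PO routes. IV clearance is unbound (Cl_p,u, L/hr/kg). FaFg is taken as F/(1-Clp/Qh), using rat Qh 3.8 L/hr/kg. Unbound plasma fraction was determined in rat plasma.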

[3] = Intrinsic clearance in monkey liver microsomes; assay type: ADME, Macaca mulatta, microsome; conditions: rhesus monkey, read-out: CLH (converted)
[4] = tested on: MX1; assay: Antiproliferative activity against human MX1 cells after 72 hrs by Cell Titer Glo assay; assay type: functional, cell-based; conditions: MX1, 72 h
[5] = tested on: Mus musculus; assay: Inhibition of LPS-induced IL-6 release in po dosed CD-1 mouse serum assessed as plasma concentration required to show 50% inhibition administered for 1 hr followed by LPS challenge measured after 2 hrs by immunoassay; assay type: functional, organism-based
Summary of the method: (§1)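 Compound given orally to mice, followed by an LPS challenge. Plasma IL-6 and plasma compound concentration were both measured 2 hours after LPS. Inhibition was related to dose and to plasma concentration at the time of cytokine measurement. Values are mean ± SE, n=5 per group.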

[6] = tested on: Kasumi 1; assay: Antitumor activity against gamma-irradiated human Kasumi-1 cells xenografted in NOD.SCID mouse assessed as tumor growth inhibition at 1 mg/kg, po qd for 25 days relative to control; assay type: functional; conditions: Kasumi 1, light or radiation study, 600 h, read-out: TGI
Summary of the method: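 Kasumi-1 AML xenograft in mice, with tumor growth inhibition (TGI) as the read-out. For the test agent, dosing was oral, once daily at 1 mg/kg for 25 days, with tolerability tracked as body-weight loss. For 5-azacitidine, dosing was IV, Q7d, at 8 mg/kg.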

[7] = Half life in human at 1 mg, po; assay type: ADME; conditions: in vivo
Summary of the method: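 Clinical PK in subjects with cancer after a single 1 mg oral dose, n = 3. Apparent clearance was reported as PO CLp/F in L/hr.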

[8] = organism: Rattus norvegicus; assay: Drug excretion in rat using radiolabelled compound; assay type: ADME; conditions: in vivo
[9] = Plasma clearance in iv dosed human; assay type: ADME, organism-based
[10] = molecular target: T1, Bromodomain-containing protein 4 (Homo sapiens, UniProt O60885); assay: Inhibition of BRD4 in human H1299 cells assessed as decrease in HPV LCR-E2-EP400-mediated transcriptional repression after 24 hrs by Bright-Glo luciferase reporter gene assay; assay type: cell-based
[11] = Half life in mouse at 10 mg/kg, po; assay type: ADME, organism-based; conditions: in vivo
[12] = molecular target: Translocator protein (Homo sapiens, UniProt P30536); assay: Antagonist activity at peripheral benzodiazepine receptor (unknown origin)
[13] = molecular target: Histone acetyltransferase KAT2A (Homo sapiens, UniProt Q92830); assay: Binding affinity to human GCN5L2 (E726 to K837 residues) expressed in bacterial expression system by BROMOscan assay
[14] = Half life in po dosed dog; assay type: ADME, organism-based, Canis lupus familiaris; conditions: in vivo
[15] = Plasma clearance in iv dosed monkey; assay type: ADME, organism-based, Macaca mulatta; conditions: rhesus monkey
[16] = tested on: Mus musculus; assay: Oral absorption in mouse at 10 mg/kg; assay type: ADME, organism-based; conditions: in vivo
Summary of the method: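 Oral absorption is expressed as FaFg, calculated as F/(1-Clp/Qh). Liver blood flow (Qh) was 5.2 L/hr/kg for mouse and 3.8 L/hr/kg for rat. Mouse dosing was 3 mg/kg IV and 10 mg/kg PO; rat dosing was 1 mg/kg IV and PO.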

[17] = tested on: Rattus norvegicus; assay: Unbound AUC in rat at 1 mg/kg, po; conditions: in vivo
[18] = Intrinsic clearance in mouse liver microsomes; assay type: ADME, microsome; conditions: read-out: CLH (converted)
[19] = molecular target: Adenosine receptor A2a (Homo sapiens) (UniProt P29274); conditions: HEK293, 10 uM
[20] = Half life in po dosed monkey; assay type: ADME, organism-based, Macaca mulatta; conditions: rhesus monkey, in vivo
[21] = Fraction unbound in mouse plasma at 1 uM after 4 hrs by LC-MS/MS method; assay type: ADME, cell-free
[22] = tested on: Liver; assay: Unbound intrinsic clearance in human liver microsomes at 10 uM preincubated for 5 mins followed by NADPH addition measured after 60 mins by HPLC-UV-MS analysis; assay type: ADME, microsome; conditions: 1 h
[23] = Oral bioavailability in dog; assay type: ADME, organism-based, Canis lupus familiaris; conditions: in vivo
[24] = molecular target: Chromatin remodeling regulator CECR2 (Homo sapiens, UniProt Q9BXF3); assay: Binding affinity to human CECR2 (P423 to D543 residues) expressed in bacterial expression system by BROMOscan assay
[25] = molecular target: Adenosine receptor A1 (Homo sapiens) (UniProt P30542); assay: Displacement of [3H]-DPCPX from recombinant human adenosine A1 receptor expressed in CHO cells at 10 uM; assay type: cell-based
[26] = tested on: Mus musculus; assay: Inhibition of LPS-induced IL-6 release in po dosed CD-1 mouse serum administered for 1 hr followed by LPS challenge measured after 2 hrs by immunoassay; assay type: functional, organism-based; summary of the method: as §1
[27] = molecular target: Adenosine receptor A2b (Homo sapiens, UniProt P29275); assay: Antagonist activity at adenosine A2B receptor (unknown origin)
[28] = Intrinsic clearance in human hepatocytes; assay type: ADME, cell-based, Hepatocyte; conditions: read-out: CLH (converted)
[29] = molecular target: Histone acetyltransferase p300 (Homo sapiens, UniProt Q09472); assay: Binding affinity to human EP300 (A1040 to G1161 residues) expressed in bacterial expression system by BROMOscan assay
[30] = Intrinsic clearance in mouse hepatocytes; assay type: ADME, cell-based, Hepatocyte; conditions: read-out: CLH (converted)
[31] = Oral bioavailability in monkey; assay type: ADME, organism-based, Macaca mulatta; conditions: rhesus monkey, in vivo
[32] = Intrinsic clearance in rat liver microsomes at 10 uM preincubated for 5 mins followed by NADPH addition measured after 60 mins by HPLC-UV-MS analysis; assay type: ADME, microsome; conditions: read-out: CLH (converted)
[33] = tested on: Mus musculus; assay: Toxicity in NOD.SCID mouse assessed as maximum mean body weight loss at 1 mg/kg, po qd for 25 days (reference value: 9%); assay type: organism-based; conditions: in vivo, 600 h
[34] = molecular target: Bromodomain and WD repeat-containing protein 1 (Homo sapiens, UniProt Q9NSI6); assay: Binding affinity to human WDR9(2) (A1310 to E1430 residues) expressed in bacterial expression system by BROMOscan assay
[35] = molecular target: T1, Bromodomain-containing protein 4; assay: Binding affinity to human N-terminal His6-tagged BRD4 BD1-BD2 (K57 to K550 residues) after 1 hr using alexa-647 conjugated probe by TR-FRET assay
[36] = Intrinsic clearance in dog liver microsomes; assay type: ADME, Canis lupus familiaris, microsome; conditions: read-out: CLH (converted)
[37] = molecular target: Bromodomain-containing protein 9 (Homo sapiens, UniProt Q9H8M2); assay: Binding affinity to human BRD9 (R130 to V259 residues) expressed in bacterial expression system by BROMOscan assay
[38] = Permeability in MDCK cells; assay type: ADME, cell-based, Canis lupus familiaris; conditions: dog, read-out: permeability
[39] = Plasma clearance in rat at 1 mg/kg, iv; assay type: ADME, organism-based
[40] = molecular target: Bromodomain-containing protein 7 (Homo sapiens, UniProt Q9NPI1); assay: Binding affinity to human BRD7 (L125 to R254 residues) expressed in mammalian expression system by BROMOscan assay
[41] = molecular target: Peregrin (Homo sapiens, UniProt P55201); assay: Binding affinity to human BRPF1 (E627 to G740 residues) expressed in bacterial expression system by BROMOscan assay

Bromodomain-containing protein 9, sequence (Q9H8M2 whole entry, the tested form may be a part): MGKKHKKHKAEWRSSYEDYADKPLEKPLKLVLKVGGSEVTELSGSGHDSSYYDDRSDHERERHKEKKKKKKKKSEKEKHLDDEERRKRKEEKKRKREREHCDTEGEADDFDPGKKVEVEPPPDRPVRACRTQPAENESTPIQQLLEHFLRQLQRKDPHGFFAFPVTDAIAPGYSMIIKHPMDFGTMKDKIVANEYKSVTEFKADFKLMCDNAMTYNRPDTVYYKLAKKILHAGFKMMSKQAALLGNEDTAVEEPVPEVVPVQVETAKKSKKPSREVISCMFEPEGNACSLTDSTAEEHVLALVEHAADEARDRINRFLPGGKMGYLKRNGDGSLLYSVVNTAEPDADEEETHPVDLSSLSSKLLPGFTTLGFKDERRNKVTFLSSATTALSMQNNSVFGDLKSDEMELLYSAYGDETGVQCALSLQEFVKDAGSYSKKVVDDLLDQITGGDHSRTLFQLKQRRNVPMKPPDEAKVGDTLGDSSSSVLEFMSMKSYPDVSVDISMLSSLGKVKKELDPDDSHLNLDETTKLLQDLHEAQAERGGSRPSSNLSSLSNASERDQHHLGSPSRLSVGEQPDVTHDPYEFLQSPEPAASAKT
Protein polybromo-1, sequence (Q86U86 whole entry, the tested form may be a part): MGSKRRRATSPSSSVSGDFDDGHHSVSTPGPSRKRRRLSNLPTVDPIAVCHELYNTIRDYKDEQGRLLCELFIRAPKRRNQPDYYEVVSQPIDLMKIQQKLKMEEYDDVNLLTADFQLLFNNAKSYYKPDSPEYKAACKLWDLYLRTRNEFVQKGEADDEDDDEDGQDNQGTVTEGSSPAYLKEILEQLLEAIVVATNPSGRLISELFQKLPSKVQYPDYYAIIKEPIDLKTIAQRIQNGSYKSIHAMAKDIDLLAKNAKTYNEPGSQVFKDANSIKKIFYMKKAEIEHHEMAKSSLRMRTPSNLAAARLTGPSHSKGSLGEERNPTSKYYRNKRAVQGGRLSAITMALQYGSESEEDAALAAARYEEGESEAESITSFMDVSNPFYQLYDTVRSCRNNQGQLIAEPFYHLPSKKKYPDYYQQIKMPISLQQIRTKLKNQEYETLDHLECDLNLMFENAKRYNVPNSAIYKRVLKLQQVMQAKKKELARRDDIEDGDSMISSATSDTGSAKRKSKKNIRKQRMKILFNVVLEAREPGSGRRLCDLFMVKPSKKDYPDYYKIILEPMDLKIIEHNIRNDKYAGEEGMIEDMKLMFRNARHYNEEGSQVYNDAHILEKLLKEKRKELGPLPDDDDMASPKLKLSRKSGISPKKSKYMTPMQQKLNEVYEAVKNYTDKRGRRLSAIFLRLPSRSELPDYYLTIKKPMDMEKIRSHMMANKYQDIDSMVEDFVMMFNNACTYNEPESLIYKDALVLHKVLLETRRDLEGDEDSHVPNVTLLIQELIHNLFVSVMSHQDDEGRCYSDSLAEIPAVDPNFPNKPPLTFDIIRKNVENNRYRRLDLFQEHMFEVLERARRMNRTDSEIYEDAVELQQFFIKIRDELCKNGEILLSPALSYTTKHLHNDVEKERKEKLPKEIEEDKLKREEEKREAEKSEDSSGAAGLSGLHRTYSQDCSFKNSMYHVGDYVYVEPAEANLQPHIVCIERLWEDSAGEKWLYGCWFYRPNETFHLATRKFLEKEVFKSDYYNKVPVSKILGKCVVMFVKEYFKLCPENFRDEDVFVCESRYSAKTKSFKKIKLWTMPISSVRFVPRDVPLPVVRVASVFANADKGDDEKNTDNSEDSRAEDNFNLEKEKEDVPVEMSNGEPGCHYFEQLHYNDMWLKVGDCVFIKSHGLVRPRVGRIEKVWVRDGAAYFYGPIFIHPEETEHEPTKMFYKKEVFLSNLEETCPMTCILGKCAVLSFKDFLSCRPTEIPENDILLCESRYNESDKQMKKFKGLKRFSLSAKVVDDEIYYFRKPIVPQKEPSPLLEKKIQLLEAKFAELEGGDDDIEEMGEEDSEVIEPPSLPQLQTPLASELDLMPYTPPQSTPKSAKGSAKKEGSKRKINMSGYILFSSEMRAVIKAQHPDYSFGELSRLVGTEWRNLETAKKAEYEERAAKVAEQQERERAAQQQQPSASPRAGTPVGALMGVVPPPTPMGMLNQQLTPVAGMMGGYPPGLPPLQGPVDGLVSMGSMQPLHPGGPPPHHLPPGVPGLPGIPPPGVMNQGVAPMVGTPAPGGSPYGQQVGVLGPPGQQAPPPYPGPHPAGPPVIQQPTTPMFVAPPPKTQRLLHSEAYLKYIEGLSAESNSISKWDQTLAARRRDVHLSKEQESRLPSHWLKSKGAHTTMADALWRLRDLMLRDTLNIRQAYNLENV
Adenosine receptor A2b, sequence (P29275 whole entry): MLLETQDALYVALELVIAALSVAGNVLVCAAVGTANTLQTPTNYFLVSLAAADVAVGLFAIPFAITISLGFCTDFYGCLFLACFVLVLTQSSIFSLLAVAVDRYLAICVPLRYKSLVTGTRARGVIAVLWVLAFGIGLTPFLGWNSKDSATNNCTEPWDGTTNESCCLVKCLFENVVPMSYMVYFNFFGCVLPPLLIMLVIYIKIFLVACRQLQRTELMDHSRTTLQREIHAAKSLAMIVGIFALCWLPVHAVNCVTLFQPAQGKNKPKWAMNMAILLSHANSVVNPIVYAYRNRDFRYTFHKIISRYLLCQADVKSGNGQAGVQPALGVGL
Chromatin remodeling regulator CECR2, sequence (Q9BXF3 whole entry, the tested form may be a part): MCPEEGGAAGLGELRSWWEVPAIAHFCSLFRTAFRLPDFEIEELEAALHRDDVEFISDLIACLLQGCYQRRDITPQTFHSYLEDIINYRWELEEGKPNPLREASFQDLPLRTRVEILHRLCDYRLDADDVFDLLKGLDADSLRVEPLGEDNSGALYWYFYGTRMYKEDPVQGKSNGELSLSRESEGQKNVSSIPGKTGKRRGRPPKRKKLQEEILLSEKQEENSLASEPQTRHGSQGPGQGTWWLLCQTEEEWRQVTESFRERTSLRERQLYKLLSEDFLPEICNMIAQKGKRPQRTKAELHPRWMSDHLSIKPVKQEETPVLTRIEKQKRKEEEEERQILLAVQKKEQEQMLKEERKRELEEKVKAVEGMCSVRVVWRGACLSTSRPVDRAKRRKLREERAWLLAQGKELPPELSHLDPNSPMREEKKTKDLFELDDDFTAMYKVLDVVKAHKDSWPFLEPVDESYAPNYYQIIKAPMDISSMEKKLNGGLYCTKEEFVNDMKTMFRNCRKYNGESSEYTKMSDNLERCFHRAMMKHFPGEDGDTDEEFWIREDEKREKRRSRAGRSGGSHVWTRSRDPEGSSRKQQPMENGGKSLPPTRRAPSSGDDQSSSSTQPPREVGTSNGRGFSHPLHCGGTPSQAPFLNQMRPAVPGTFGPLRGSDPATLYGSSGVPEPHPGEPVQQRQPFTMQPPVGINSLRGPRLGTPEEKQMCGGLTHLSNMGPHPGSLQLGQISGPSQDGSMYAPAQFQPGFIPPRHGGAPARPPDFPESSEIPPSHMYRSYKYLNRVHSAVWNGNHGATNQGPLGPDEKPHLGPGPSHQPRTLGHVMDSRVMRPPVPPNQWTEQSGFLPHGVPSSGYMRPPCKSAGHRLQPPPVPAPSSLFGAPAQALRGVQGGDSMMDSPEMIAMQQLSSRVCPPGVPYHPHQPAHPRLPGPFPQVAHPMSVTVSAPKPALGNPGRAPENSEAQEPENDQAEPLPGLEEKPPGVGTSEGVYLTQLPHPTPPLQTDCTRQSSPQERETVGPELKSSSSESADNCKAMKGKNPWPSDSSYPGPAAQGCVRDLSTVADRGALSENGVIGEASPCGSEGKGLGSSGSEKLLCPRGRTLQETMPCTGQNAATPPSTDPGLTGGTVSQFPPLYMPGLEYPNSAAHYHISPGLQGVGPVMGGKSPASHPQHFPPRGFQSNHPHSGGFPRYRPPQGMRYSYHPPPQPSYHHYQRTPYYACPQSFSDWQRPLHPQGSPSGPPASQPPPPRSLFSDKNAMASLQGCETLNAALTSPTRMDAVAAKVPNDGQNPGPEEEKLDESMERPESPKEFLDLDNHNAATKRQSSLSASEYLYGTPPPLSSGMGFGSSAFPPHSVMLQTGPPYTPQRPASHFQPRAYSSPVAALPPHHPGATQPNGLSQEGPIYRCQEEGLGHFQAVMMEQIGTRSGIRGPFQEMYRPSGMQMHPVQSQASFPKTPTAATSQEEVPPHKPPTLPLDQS
Bromodomain-containing protein 7, sequence (Q9NPI1 whole entry, the tested form may be a part): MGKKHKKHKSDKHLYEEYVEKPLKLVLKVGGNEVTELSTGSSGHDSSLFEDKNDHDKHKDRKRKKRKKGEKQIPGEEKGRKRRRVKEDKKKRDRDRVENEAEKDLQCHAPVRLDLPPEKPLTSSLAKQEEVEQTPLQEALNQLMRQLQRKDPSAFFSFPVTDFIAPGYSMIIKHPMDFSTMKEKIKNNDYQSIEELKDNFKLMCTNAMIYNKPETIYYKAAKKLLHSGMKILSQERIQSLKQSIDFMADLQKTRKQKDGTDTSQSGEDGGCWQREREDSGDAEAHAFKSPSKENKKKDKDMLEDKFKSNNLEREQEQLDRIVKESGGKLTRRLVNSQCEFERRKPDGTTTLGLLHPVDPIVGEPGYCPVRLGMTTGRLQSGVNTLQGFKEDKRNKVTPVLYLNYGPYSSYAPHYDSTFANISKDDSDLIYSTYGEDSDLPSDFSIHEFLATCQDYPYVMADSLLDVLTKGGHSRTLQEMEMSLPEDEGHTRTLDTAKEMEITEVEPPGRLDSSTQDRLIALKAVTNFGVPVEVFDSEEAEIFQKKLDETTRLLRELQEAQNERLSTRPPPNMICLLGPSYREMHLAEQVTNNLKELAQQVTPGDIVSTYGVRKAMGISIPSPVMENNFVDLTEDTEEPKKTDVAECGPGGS
Translocator protein, sequence (P30536 whole entry, the tested form may be a part): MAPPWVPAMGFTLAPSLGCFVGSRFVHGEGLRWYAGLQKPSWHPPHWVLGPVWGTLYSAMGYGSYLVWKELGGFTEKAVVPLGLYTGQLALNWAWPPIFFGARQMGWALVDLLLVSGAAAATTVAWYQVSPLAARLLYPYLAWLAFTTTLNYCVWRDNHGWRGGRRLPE

With `CCS(=O)(=O)Nc1ccc(Oc2ccc(F)cc2F)c(-c2cn(C)c(=O)c3[nH]ccc23)c1` [MIVEBRESIB] the Kd [1] was > 1 µM, the clearance [2] was 27 L/h/kg and the CLint scaled [3] was 2.3 L/h/kg. It also gave an EC50 [4] of 0.013 µM, a Cp [5] of 0.03 to 0.1 µM and an inhibition in vivo at 1 mg/kg [6] of 99%. The half-life [7] was 25.1 h, the Drug excretion [8] was 76 %ID and the clearance [9] was 0.14 L/h/kg. For the same molecule, the EC50 [10] was 0.02 µM, the half-life [11] was 2.7 h and the IC50 [12] was 0.8 µM. The Kd [13] was > 1 µM, the half-life [14] was 5.8 h and the clearance [15] was 0.33 L/h/kg. It also gave a FaFg [16] of 0.9, a fAUC [17] of 270 nM·h and a CLint scaled [18] of 8.3 L/h/kg. It also gave an inhibition [19] of 87%, a half-life [20] of 4.4 h and a fraction unbound at 4 h, 1 µM [21] of 0.02. For the same molecule, the CL free [22] was < 2.9 L/h/kg, the bioavailability [23] was 41% and the Kd [24] was > 1 µM. For the same molecule, the inhibition [25] was 97%, the inhibition [26] was “Dose-dependent effect” and the IC50 [27] was 2.6 µM. It also gave a CLint scaled [28] of 0.87 L/h/kg, a Kd [29] of 0.087 µM and a CLint scaled [30] of 3.5 L/h/kg. The bioavailability [31] was 33%, the CLint scaled at 10 µM [32] was 4 L/h/kg and the Activity [33] was 6%. For the same molecule, the Kd [34] was > 1 µM, the Ki [35] was 0.0015 µM and the CLint scaled [36] was 3.1 L/h/kg. The Kd [37] was > 1 µM, the Papp [38] was 290 nm/s and the clearance [39] was 0.6 L/h/kg. The Kd [40] was > 1 µM and the Kd [41] was > 1 µM.
